Active and inactive are the calls of the source. The calls are words filed in the database; no cut-off is given here.
Columns and labels:
[1] = target: Dual specificity mitogen-activated protein kinase kinase 6 (Homo sapiens, UniProt P52564); assay: Inhibition of MAP2K6 in human HeLa cells lysate pre incubated for 15 mins followed by ATP acyl phosphate probe addition and measured after 10 mins by LC-MS/MS analysis; type: subcellular
[2] = target: Interferon-induced, double-stranded RNA-activated protein kinase (Homo sapiens, UniProt P19525); assay: Inhibition of PKR in human HeLa cells lysate pre incubated for 15 mins followed by ATP acyl phosphate probe addition and measured after 10 mins by LC-MS/MS analysis; type: subcellular
[3] = target: Tyrosine-protein kinase Fyn (Homo sapiens, UniProt P06241); assay: Inhibition of FYN in human HeLa cells lysate pre incubated for 15 mins followed by ADP acyl phosphate probe addition and measured after 10 mins by LC-MS/MS analysis; type: subcellular
[4] = Inhibition of CDK5/PRKX/PRKY in human HeLa cells lysate at 50 uM pre incubated for 15 mins followed by ADP acyl phosphate probe addition and measured after 10 mins by LC-MS/MS analysis relative to control; details: 25 min, condition cancer
Summary of the method: (§1)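 KiNativ profiling in HeLa lysate (5 mg/mL total protein). Lysate incubated 15 min with inhibitor at 50, 10, 2, 0.8 or 0 μM. ATP or ADP acylphosphate probe then added (5 μM final) and reacted 10 min. Reaction stopped with urea and analysed by targeted MS, using up to four fragment ions per kinase peptide-probe conjugate. % inhibition taken against untreated lysate. Run in duplicate.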

[5] = target: T1, Dual specificity mitogen-activated protein kinase kinase 7 (Homo sapiens) (UniProt O14733); assay: Inhibition of MAP2K7 in human HeLa cells lysate at 10 uM pre incubated for 15 mins followed by ADP acyl phosphate probe addition and measured after 10 mins by LC-MS/MS analysis relative to control; type: subcellular; details: time 25.0 min
T1 sequence (whole entry): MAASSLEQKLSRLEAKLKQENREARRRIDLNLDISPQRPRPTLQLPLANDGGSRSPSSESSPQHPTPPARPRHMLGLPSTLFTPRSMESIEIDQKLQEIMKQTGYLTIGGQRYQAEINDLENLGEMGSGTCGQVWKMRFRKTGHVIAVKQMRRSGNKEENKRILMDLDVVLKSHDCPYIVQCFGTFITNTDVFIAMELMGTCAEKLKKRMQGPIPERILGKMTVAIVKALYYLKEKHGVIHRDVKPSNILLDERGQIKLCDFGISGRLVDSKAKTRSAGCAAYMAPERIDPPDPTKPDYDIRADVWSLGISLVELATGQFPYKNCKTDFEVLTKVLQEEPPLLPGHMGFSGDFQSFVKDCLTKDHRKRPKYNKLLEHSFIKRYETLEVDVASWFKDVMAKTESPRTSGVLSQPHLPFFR

[6] = target: Cyclin-dependent kinase 2 (Homo sapiens, UniProt P24941); assay: Inhibition of CDK2 K2 site in human HeLa cells lysate at 10 uM pre incubated for 15 mins followed by ADP acyl phosphate probe addition and measured after 10 mins by LC-MS/MS analysis relative to control; type: subcellular; details: time 25.0 min; summary of the method: as §1
[7] = target: T2, Serine/threonine-protein kinase 4 (Homo sapiens) (UniProt Q13043); assay: Inhibition of MST1 in human HeLa cells lysate at 2 uM pre incubated for 15 mins followed by ADP acyl phosphate probe addition and measured after 10 mins by LC-MS/MS analysis relative to control; type: subcellular; details: time 25.0 min
T2 sequence (whole entry): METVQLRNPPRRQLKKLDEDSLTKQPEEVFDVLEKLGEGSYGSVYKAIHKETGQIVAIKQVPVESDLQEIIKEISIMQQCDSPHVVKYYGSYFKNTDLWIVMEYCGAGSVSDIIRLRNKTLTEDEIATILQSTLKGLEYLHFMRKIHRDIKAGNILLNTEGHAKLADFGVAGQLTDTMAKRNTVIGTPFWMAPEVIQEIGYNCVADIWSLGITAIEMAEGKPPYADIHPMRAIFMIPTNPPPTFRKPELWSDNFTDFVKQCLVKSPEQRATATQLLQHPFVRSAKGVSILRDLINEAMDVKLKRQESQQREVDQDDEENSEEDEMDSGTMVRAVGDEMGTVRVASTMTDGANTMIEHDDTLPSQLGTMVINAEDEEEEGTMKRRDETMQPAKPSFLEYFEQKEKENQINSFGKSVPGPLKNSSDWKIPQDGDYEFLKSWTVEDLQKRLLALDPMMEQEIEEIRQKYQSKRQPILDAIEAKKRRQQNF

[8] = target: Rho-associated protein kinase (Homo sapiens, UniProt O75116+Q13464); assay: Inhibition of ROCK1/2 in human HeLa cells lysate at 50 uM pre incubated for 15 mins followed by ATP acyl phosphate probe addition and measured after 10 mins by LC-MS/MS analysis relative to control; type: subcellular; details: time 25.0 min
[9] = target: Serine/threonine-protein kinase WNK1 (Homo sapiens, UniProt Q9H4A3); assay: Inhibition of Wnk1 in human HeLa cells lysate at 50 uM pre incubated for 15 mins followed by ATP acyl phosphate probe addition and measured after 10 mins by LC-MS/MS analysis relative to control; type: subcellular; details: time 25.0 min
[10] = target: Mitogen-activated protein kinase 14 (Homo sapiens, UniProt Q16539); assay: Inhibition of p38a in human HeLa cells lysate at 10 uM pre incubated for 15 mins followed by ATP acyl phosphate probe addition and measured after 10 mins by LC-MS/MS analysis relative to control; type: subcellular; details: time 25.0 min
[11] = target: Calcium/calmodulin-dependent protein kinase type II subunit gamma (Homo sapiens, UniProt Q13555); assay: Inhibition of CAMK2g in human HeLa cells lysate at 10 uM pre incubated for 15 mins followed by ATP acyl phosphate probe addition and measured after 10 mins by LC-MS/MS analysis relative to control; type: subcellular; details: time 25.0 min
Summary of the method: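 KiNativ-type profiling in HeLa lysate (5 mg/mL total protein). Lysate preincubated 15 min with inhibitor at 50, 10, 2, 0.8 or 0 μM, then ATP or ADP acylphosphate probe added (5 μM final) for 10 min. Reaction stopped with urea and analysed by targeted MS, using up to four fragment ions per kinase peptide-probe conjugate. % inhibition calculated against untreated lysate. Duplicate reactions.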

[12] = target: T3, Cyclin-dependent kinase 11B (Homo sapiens, UniProt P21127); assay: Inhibition of PITSLRE in human HeLa cells lysate at 10 uM pre incubated for 15 mins followed by ATP acyl phosphate probe addition and measured after 10 mins by LC-MS/MS analysis relative to control; type: subcellular; details: time 25.0 min
[13] = Inhibition of MAP3K5/MAP3K6/MAP3K15 in human HeLa cells lysate at 2 uM pre incubated for 15 mins followed by ATP acyl phosphate probe addition and measured after 10 mins by LC-MS/MS analysis relative to control; details: 25 min, condition cancer
[14] = target: T3, Cyclin-dependent kinase 11B; assay: Inhibition of PITSLRE in human HeLa cells lysate at 2 uM pre incubated for 15 mins followed by ATP acyl phosphate probe addition and measured after 10 mins by LC-MS/MS analysis relative to control; type: subcellular; details: time 25.0 min
[15] = target: Mitogen-activated protein kinase 7 (Mus musculus) (UniProt Q9WVS8); assay: Inhibition of BMK1 in mouse MEF cells transfected with PML2D S403D/T409D mutant assessed as increase in p21 protein expression at 5 uM incubated for 16 hrs by Western blot analysis; type: cell-based
Summary of the method: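 Pml−/− MEFs infected with Ad-EV, Ad-PML or Ad-PML2D. Three days later treated ±5 μM inhibitor for 16 h. p21 western blot quantified by densitometry and normalized to GAPDH, relative to untreated Ad-EV-infected Pml−/− cells set as 1. n = 3, ±SEM.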

T3 sequence (P21127 whole entry): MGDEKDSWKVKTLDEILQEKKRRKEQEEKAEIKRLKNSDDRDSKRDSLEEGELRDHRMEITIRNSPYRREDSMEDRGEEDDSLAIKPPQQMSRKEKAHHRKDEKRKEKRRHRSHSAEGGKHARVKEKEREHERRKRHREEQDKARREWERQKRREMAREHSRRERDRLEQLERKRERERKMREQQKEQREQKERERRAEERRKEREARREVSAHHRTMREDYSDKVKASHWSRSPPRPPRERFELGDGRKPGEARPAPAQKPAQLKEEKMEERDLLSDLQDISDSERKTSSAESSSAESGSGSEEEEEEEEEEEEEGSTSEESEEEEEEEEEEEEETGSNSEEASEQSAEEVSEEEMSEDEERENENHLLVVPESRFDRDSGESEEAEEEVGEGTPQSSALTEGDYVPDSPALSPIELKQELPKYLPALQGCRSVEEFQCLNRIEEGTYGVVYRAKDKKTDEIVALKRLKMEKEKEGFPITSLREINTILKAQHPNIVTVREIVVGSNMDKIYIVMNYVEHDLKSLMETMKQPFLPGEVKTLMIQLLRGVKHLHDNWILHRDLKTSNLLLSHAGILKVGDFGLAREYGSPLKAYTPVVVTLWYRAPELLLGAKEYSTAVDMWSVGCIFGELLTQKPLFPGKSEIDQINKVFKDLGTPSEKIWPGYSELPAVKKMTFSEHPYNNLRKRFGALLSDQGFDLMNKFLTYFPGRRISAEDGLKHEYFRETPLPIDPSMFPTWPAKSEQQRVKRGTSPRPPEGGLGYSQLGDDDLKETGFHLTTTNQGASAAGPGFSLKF
Chain of Calcium/calmodulin-dependent protein kinase type II subunit gamma (Q13555 whole entry, the tested form may be a part): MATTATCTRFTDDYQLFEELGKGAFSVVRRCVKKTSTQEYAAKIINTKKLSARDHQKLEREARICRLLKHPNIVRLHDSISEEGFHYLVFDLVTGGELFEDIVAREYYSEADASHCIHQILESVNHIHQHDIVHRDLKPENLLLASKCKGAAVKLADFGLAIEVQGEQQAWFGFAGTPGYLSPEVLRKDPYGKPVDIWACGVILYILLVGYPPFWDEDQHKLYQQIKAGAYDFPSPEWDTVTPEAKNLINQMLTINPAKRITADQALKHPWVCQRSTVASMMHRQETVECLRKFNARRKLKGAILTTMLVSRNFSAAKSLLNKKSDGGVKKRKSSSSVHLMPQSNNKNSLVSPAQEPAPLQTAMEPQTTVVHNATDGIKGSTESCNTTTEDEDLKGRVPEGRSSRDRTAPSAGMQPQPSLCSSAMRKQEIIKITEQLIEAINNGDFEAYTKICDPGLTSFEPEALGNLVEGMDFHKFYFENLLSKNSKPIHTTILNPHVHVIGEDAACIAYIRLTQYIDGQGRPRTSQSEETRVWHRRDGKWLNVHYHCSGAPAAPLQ
Chain of Interferon-induced, double-stranded RNA-activated protein kinase (P19525 whole entry): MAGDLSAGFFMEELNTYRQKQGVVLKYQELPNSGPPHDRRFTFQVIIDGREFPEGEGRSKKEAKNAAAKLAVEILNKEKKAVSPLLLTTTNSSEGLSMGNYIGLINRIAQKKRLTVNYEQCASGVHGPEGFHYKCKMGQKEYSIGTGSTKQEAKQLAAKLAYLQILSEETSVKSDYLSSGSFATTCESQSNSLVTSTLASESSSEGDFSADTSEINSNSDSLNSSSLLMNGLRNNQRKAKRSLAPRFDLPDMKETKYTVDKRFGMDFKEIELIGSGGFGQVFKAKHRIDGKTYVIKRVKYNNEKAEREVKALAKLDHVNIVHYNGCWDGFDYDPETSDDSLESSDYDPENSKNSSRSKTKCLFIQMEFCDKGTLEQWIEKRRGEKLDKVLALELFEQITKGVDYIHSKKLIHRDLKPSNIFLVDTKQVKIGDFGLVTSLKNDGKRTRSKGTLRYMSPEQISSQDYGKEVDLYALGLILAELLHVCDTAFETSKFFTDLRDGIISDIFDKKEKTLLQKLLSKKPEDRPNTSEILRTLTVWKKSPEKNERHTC
Chain of Dual specificity mitogen-activated protein kinase kinase 6 (P52564 whole entry): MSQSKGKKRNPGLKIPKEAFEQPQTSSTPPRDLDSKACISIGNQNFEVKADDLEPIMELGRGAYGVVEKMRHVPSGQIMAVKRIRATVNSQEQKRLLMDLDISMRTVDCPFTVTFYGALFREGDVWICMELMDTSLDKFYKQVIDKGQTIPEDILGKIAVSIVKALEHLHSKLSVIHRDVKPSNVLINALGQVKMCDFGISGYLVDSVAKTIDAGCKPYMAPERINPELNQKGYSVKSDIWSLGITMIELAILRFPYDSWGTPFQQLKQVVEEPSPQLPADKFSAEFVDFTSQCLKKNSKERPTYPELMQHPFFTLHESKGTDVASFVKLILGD
Chain of Serine/threonine-protein kinase WNK1 (Q9H4A3 whole entry, looked up): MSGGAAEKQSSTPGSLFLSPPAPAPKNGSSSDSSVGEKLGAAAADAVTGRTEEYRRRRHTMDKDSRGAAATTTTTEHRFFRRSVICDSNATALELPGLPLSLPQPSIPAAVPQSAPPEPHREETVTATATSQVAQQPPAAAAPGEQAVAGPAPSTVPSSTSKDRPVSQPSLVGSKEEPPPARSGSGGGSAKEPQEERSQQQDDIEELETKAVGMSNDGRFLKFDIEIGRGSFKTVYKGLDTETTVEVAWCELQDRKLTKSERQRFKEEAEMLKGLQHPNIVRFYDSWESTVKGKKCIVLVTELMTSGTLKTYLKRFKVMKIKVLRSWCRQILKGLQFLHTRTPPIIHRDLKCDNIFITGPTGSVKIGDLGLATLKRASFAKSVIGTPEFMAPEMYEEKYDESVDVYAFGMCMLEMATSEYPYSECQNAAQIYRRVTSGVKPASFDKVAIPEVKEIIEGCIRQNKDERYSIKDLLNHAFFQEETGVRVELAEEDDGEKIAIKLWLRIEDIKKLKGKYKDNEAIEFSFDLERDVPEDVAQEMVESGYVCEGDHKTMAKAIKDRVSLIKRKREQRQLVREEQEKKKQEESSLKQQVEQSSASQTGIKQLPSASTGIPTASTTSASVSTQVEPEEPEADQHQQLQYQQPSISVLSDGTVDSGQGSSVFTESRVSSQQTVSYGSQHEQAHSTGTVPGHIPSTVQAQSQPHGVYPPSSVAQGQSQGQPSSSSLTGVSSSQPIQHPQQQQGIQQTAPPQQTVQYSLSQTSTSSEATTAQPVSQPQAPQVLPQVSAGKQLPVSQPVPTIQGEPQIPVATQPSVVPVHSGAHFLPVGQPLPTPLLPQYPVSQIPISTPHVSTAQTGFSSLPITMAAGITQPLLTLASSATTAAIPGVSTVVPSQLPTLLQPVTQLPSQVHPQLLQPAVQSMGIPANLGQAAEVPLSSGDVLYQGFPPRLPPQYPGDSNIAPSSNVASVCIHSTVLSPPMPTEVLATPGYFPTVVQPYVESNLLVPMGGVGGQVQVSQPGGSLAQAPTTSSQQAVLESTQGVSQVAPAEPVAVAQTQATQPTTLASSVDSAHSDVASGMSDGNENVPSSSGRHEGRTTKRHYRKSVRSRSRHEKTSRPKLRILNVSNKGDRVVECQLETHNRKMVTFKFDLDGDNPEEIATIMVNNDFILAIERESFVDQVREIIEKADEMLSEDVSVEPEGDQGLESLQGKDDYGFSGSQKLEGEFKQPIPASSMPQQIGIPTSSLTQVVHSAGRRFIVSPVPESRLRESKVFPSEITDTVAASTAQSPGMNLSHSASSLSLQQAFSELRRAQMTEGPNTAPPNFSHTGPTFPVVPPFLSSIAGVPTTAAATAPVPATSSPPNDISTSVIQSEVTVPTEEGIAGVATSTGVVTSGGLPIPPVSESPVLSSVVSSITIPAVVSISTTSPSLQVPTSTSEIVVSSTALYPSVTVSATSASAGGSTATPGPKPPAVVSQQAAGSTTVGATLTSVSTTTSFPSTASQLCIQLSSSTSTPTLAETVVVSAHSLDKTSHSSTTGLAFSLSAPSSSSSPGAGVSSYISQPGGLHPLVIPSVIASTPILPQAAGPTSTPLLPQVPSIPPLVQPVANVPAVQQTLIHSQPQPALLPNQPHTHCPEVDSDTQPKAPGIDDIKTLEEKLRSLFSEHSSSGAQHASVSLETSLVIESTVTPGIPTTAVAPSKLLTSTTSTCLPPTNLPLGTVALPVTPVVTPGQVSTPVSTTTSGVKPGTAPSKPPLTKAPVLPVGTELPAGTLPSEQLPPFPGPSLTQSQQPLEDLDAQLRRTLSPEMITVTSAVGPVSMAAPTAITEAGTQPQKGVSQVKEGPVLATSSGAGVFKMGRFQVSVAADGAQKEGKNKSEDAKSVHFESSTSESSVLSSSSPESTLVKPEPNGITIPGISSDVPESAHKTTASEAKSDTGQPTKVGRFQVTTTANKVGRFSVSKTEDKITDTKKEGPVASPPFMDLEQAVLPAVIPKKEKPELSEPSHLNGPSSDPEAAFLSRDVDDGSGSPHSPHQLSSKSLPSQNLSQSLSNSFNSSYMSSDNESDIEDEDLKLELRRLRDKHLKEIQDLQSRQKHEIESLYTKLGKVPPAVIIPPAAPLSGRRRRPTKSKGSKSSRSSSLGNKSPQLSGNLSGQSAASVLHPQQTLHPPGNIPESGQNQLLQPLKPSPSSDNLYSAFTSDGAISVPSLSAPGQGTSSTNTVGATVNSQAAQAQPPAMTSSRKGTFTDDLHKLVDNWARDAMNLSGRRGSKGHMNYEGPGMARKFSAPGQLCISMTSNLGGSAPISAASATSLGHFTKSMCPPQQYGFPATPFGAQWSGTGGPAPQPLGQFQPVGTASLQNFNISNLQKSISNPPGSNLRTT
Chain of Mitogen-activated protein kinase 14 (Q16539 whole entry): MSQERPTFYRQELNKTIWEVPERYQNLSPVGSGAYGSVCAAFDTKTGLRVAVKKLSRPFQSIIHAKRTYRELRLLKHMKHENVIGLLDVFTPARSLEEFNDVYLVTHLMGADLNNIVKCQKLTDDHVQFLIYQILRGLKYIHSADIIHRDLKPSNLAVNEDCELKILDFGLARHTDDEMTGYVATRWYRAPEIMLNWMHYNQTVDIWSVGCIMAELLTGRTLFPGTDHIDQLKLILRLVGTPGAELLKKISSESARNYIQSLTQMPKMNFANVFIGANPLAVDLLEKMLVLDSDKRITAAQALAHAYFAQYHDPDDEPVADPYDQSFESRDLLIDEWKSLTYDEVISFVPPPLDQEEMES

With `CCOc1cc(N2CCC(O)CC2)ccc1Nc1ncc2c(n1)N(C)c1ccccc1C(=O)N2C` the IC50 [1] was over 50 µM, the IC50 [2] was over 50 µM and the IC50 [3] was over 50 µM. The inhibition at 50 µM [4] was -10%, the inhibition [5] was -9.9% and the inhibition [6] was -7.5%. The inhibition [7] was 30.6%, the inhibition [8] was -3% and the inhibition [9] was -9.5%. For the same molecule, the inhibition [10] was -4%, the inhibition [11] was -8.6% and the inhibition [12] was 0.3%. For the same molecule, the inhibition at 2 µM [13] was 2%, the inhibition [14] was 4.9% and the inhibition [15] was “inactive”.
